Assays:
[1] = test system: Mus musculus; assay: Antiinflammatory activity in po dosed BALB/c mouse assessed as inhibition of LPS-induced TNFalpha release administered for 5 hrs before LPS challenge measured after 6.5 hrs post dose by ELISA; type: functional, organism-based
Procedure, shortened: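 BALB/c female mice, 6–8 weeks old, n = 7–8 per treatment. Compounds given by oral gavage at 30 and 100 mg/kg in PEG400/HCl/Tween80/water; controls received vehicle alone. Five hours later, E. coli O111:B4 LPS 50 µg/kg ip. Serum collected 90 min after LPS, TNF-α measured by ELISA. Drug exposure sampled 6.5 h post-dose. Mean ± standard error.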

[2] = test system: Blood; assay: Antiinflammatory activity in mouse whole blood assessed as inhibition of LPS-induced TNFalpha release treated for 5 mins before LPS challenge measured after 6 hrs by ELISA; type: functional, tissue-based
[3] = Volume of distribution at steady state in mouse at 2 mg/kg, iv and 10 mg/kg, po; type: ADME, organism-based; conditions: in vivo, read-out: Vdss
[4] = Clearance in mouse at 2 mg/kg, iv and 10 mg/kg, po; type: ADME, organism-based; conditions: in vivo
[5] = Mean residence time in rat at 2 mg/kg, iv and 10 mg/kg, po; type: ADME, organism-based; conditions: in vivo
[6] = Half life in dog at 2 mg/kg, iv; type: ADME, organism-based, Canis lupus familiaris; design: dose 2 mg/kg, route intravenous; conditions: in vivo
Procedure, shortened: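 Dog pharmacokinetics, iv dosing only, in vehicle PEG400:water 80:20.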

[7] = Half life in rat at 2 mg/kg, iv and 10 mg/kg, po; type: ADME, organism-based; conditions: in vivo
[8] = Tmax in mouse at 2 mg/kg, iv and 10 mg/kg, po; type: ADME, organism-based; conditions: in vivo
[9] = Tmax in rat at 2 mg/kg, iv and 10 mg/kg, po; type: ADME, organism-based; conditions: in vivo
[10] = Oral bioavailability in mouse at 10 mg/kg; type: ADME, organism-based; conditions: in vivo
[11] = Oral bioavailability in rat at 10 mg/kg; type: ADME, organism-based; conditions: in vivo
[12] = molecular target: T1, Inhibitor of nuclear factor kappa-B kinase subunit alpha (Homo sapiens, UniProt O15111); assay: Inhibition of IKK1
T1 sequence (O15111 whole entry): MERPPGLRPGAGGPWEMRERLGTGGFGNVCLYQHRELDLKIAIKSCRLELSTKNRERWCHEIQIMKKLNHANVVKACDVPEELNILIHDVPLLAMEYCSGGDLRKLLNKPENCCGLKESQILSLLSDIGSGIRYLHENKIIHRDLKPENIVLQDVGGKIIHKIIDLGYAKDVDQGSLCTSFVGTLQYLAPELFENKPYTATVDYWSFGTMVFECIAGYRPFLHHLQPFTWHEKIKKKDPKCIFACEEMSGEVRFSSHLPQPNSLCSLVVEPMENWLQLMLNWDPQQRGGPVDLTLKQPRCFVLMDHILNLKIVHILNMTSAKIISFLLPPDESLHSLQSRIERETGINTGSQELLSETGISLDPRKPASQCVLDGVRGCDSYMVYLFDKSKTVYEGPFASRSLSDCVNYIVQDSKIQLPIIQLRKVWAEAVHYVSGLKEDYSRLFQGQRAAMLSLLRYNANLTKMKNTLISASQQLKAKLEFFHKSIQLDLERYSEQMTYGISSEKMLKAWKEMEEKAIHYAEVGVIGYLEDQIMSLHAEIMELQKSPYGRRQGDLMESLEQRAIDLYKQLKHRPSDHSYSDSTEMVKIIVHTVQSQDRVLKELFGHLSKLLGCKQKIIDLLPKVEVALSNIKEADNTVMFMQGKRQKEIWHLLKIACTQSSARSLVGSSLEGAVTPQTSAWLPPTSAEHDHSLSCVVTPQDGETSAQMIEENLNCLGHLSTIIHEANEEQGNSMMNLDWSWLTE

[13] = test system: PBMC; assay: Antiinflammatory activity in human PBMC assessed as inhibition of LPS-induced TNFalpha release treated for 5 mins before LPS challenge measured after 6 hrs by ELISA; type: functional, cell-based
Procedure, shortened: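 PBMCs purified from heparinized healthy-volunteer blood by Ficoll-Hypaque gradient and suspended at 5 × 10⁶/mL in RPMI with 10% FBS. Cells preincubated with compound (0.2% DMSO) for 5 min at room temperature. LPS added from a 200 ng/mL stock, then 6 h at 37 °C. Medium TNF-α measured by ELISA. IC50 by linear regression.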

[14] = molecular target: T2, Inhibitor of nuclear factor kappa-B kinase subunit beta (Homo sapiens, UniProt O14920); assay: Inhibition of IKK2
T2 sequence (O14920 whole entry): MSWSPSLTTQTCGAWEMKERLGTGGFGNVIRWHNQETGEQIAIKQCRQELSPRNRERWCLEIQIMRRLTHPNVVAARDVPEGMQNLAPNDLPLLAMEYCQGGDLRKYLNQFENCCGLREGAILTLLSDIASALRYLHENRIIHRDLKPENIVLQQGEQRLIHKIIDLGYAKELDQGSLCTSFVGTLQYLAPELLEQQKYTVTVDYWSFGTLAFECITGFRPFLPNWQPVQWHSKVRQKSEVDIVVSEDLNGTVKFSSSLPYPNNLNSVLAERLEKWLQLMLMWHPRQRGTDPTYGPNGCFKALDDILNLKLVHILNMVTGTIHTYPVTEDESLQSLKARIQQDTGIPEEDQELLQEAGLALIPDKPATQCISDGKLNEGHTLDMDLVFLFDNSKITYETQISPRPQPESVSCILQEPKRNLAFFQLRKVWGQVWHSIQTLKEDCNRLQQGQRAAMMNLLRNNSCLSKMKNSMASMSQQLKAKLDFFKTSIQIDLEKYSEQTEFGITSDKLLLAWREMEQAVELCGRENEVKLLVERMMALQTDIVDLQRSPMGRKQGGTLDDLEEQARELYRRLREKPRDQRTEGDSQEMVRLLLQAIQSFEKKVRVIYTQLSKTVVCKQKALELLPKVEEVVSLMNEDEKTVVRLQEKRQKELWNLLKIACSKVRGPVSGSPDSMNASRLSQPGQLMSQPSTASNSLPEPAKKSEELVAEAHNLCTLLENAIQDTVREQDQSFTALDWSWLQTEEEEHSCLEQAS
Procedure, shortened: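 IKK-2 added at room temperature to 50 µg/mL GST-IκBα with ATP in 25 mM Tris·HCl, pH 7.5, containing MgCl₂, phosphate salts, NaCl, KCl, 1 mM DTT, 5% glycerol and BSA. Stopped after 60 min with 33 mM EDTA. Phospho-IκBα read by fluorescence-polarization competition between an anti-phospho-IκBα antibody and a fluorescein-labelled phosphopeptide.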

[15] = test system: Mus musculus; assay: Antiarthritic activity in mouse assessed as decrease in collagen-induced arthritis at 60 mg/kg, po BID administered at time of second collagen challenge on day 25 measured on day 42; type: functional
Procedure, shortened: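 Collagen-induced arthritis in mice, n = 14–15 per group. Collagen priming injection on day 1, second collagen injection on day 25. Dosing 60 mg/kg by oral gavage twice daily, or vehicle, starting at the second injection. Read-out is the average gross clinical score per treatment group.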

[16] = molecular target: Mitogen-activated protein kinase 10 (Homo sapiens) (UniProt P53779); assay: Residual activity at JNK3 at 10 uM relative to control
Chain of Mitogen-activated protein kinase 10 (Homo sapiens) (P53779 whole entry): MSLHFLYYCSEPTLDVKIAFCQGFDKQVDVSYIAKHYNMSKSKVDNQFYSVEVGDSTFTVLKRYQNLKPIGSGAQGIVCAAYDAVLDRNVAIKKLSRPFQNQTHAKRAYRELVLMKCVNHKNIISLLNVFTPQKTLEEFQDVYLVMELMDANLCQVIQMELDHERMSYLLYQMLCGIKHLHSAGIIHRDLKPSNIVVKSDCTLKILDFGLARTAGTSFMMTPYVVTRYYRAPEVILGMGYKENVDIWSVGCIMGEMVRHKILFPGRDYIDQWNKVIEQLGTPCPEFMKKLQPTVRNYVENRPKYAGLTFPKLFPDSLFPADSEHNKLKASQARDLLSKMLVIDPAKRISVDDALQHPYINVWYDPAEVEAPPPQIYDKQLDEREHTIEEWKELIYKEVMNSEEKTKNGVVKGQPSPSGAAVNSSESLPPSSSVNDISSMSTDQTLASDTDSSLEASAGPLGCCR

[17] = molecular target: Serine/threonine-protein kinase 16 (Homo sapiens) (UniProt O75716); assay: Residual activity at STK16 at 10 uM relative to control
Chain of Serine/threonine-protein kinase 16 (Homo sapiens) (O75716 whole entry): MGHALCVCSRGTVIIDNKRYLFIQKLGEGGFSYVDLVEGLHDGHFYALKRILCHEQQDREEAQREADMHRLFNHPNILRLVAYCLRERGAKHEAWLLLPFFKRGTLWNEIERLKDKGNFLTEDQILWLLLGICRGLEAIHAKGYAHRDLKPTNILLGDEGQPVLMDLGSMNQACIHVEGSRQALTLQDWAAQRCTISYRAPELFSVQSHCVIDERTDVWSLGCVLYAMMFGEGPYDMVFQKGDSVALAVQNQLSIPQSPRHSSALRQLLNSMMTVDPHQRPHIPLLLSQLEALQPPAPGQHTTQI

- IC50 [2]: 1000 nM
- Vd [3]: 1.5 L/kg
- clearance [4]: 62 mL/min/kg
- MRT [5]: 126 min
- half-life [6]: 42 min
- half-life [7]: 36 min
- Tmax [8]: 30 min
- Tmax [9]: 120 min
- bioavailability [10]: 57%
- bioavailability [11]: 88%
- IC50 [12]: 420 nM
- IC50 [14]: 19 nM
- residual activity [16]: < 10%
- residual activity [17]: < 10%
SMILES: CCNc1nc2sc(-c3cccc([C@H](C)NC(C)=O)c3)nc2c2c1ncn2C
- inhibition [1]: Dose-dependent effect
- IC50 [13]: 220 nM
- inhibition in vivo at 60 mg/kg [15]: 80%

Reference: ChEMBL document CHEMBL1641407, “Imidazo[4,5-d]thiazolo[5,4-b]pyridine based inhibitors of IKK2: synthesis, SAR, PK/PD and activity in a preclinical model of rheumatoid arthritis” (Bioorg Med Chem Lett, 2011)
